Data from article PMC4369925 (Current molecular medicine, 2014).
Residues, ends and D or L forms follow the SMILES beside them.

Tests used:
rPRCP1 [1] = target: T1, rPRCP1 (Homo sapiens, UniProt P42785); experiment: Peptide inhibition of rPRCP1 hydrolysis of APpNA; type: biochemical
T1 sequence (P42785 46-496): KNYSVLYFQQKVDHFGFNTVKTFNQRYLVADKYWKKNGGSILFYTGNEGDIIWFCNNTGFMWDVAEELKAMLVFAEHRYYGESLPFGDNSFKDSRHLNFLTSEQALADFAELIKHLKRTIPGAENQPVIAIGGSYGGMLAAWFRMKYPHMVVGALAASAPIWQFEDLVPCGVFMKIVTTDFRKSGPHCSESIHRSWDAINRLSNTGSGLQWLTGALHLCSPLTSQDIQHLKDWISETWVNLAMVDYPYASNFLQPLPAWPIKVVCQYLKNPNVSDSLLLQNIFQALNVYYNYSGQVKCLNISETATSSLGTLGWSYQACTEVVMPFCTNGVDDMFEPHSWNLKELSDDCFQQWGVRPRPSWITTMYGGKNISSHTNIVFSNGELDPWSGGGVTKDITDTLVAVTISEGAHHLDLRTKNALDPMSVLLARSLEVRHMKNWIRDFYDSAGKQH
In short: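 Recombinant PRCP1 hydrolysis of APpNA was measured at 37°C with sub-saturating substrate relative to Km. The initial hydrolysis rate was read at 405 nm in triplicate. Percent inhibition = [1 − (sample − blank)/(total − blank)] × 100, and IC50 and inhibition type were derived from it.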

plasma kallikrein = experiment: Autoactivation of human plasma PK with rPKs, fluid-phase assay; type: biochemical; conditions: 1 h
In short: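 Recombinant PK was expressed in stably transfected HEK cells in serum-free conditioned medium, purified by S-Sepharose cation exchange (pH 5.2, NaCl gradient) and dialysed into TBS pH 7.4. Plasma PK and rPKs, 25 nM each, were incubated in triplicate for 1 h at 37°C. […], kallikrein was assayed with or without a kallikrein inhibitor using 0.5 mM S2302 for 1 h at 37°C, read at 405 nm.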

rPRCP1 [2] = target: T1, rPRCP1; experiment: Hydrolysis of X-Pro-pNA chromogenic substrates by rPRCP1; type: biochemical; conditions: for ratio of Km to the Km of GPpNA: rPRCP1, X-Pro-pNA, 37°C 1 h, 405 nm, ratio <1 more selective than GPpNA
In short: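 Recombinant PRCP1 was expressed in Schneider 2 cells. Increasing concentrations of X-Pro-pNA substrates were incubated with it in HEPES-carbonated buffer (pH 7.1, 2 mM CaCl2, 1 mM MgCl2, 0.1% gelatin) at 37°C for 1 h in the dark; two substrates needed 24 h. pNA release was read at 405 nm. Runs were in duplicate, at least 3 times, and data were fit to Michaelis–Menten.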

rPRCP activation of PK = rPRCP activation of PK bound to HK on microtiter plate; type: biochemical, human; conditions: rPRCP 3 μg, HK-coated plate, 1 h
In short: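 Plasma PK, wild-type rPK or mutant rPKs (25 nM) were added to HK-coated microtiter wells with or without recombinant PRCP in HEPES-carbonate buffer pH 7.1 for 1 h at 37°C. Some wells also received a peptide blocking PK–HK binding (0.1 mM). S2302 (0.5 mM) was then added for 1 h at 37°C and read at 405 nm; three experiments.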

[3] = tested on: PRCP1-dependent PK activation on HPAEC; experiment: PRCP1-dependent PK activation; type: cell-based, human; conditions: 25 nM rPK + 25 nM HK on HPAEC

CSCC[C@H](NC(=O)[C@H](CCC(N)=O)NC(=O)[C@H](C)NC(=O)[C@H](CCCCN)NC(=O)CNC(=O)[C@@H](N)CC(=O)O)C(=O)N[C@@H](CCC(N)=O)C(=O)N[C@@H](CO)C(=O)N1CCC[C@H]1C(=O)N[C@@H](C)C(=O)O [DGK10] (H-DGKAQMQSPA-OH)
IC50 (rPRCP1 [1]): 600 µM

Cc1cc(Oc2nc(Oc3cccc(C(=N)N)c3)c(F)c(NC(C)CCc3ccccc3)c2F)c(C(=O)O)cc1N(C)C (centres unmarked) [PF048, reference compound]
block of autoactivation of PK (in words) (plasma kallikrein; 100 nM inhibitor, plasma PK 25 nM + rPK mutants 25 nM): block

Ala-Pro-paranitroanilide [APpNA, reference compound]
ratio of Km to the Km of GPpNA (rPRCP1 [2]): 0.4

Ser-Pro-paranitroanilide [SPpNA]
product turnover (kcat) compared with APpNA and GPpNA (rPRCP1 [2]; rPRCP1, Michaelis-Menten fit): not significantly different | ratio of Km to the Km of GPpNA (rPRCP1 [2]): 0.23 | catalytic efficiency (kcat/Km), times higher than GPpNA (rPRCP1 [2]; rPRCP hydrolysis): 6-7 times | catalytic efficiency (kcat/Km), fold higher than APpNA (rPRCP1 [2]; rPRCP hydrolysis, printed as 'at least'): 2-3 fold

rPK^P637A: recombinant PK, C-terminal Pro-Ala replaced by Ala-Ala
autoactivation of plasma PK (in words) (plasma kallikrein; plasma PK 25 nM + rPK 25 nM, S2302): lower threshold for autoactivation | activability by rPRCP (in words) (rPRCP activation of PK; 25 nM rPK): significantly more activable by rPRCP than wild type rPK

wild type rPK: recombinant wild type human prekallikrein
activation to plasma kallikrein on HPAEC (in words) [3]: less than half | degree of activation by rPRCP relative to wild type plasma PK (rPRCP activation of PK; 25 nM PK): about 66%
